Screens (PubChem BioAssay)
Sampled rows, rich in hits. Any-hit rate of the full collection: about 3.5%.
RGS4 pot – potentiators or activators of RGS4; HEK293 M3R/inducible RGS4, carbachol calcium flux Fluo4; stronger effect = lower value; 310,000 tested, 0.92% active; AID 463111; B-score at 10 µM;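 active = B-score of the integrated calcium signal more than 4 SD below the library mean, with starting fluorescence not abnormally high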;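 note: negative B-score means reduced calcium response which marks RGS4 activation or potentiation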
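Also added: carbachol at ECmax as muscarinic agonist stimulus; Assay system: HEK293 cells with stable M3R and inducible RGS4; Timing: overnight RGS4 induction, 30 min dye load 37 °C, 20 min compound RT; Measured by: Fluo4-AM (2 µM) calcium-flux fluorescence, kinetic read.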
MrgX1 ag – agonists of human MrgX1 receptor; Q96LB2; MrgX1-HEK293 cells, Fluo-4 calcium fluorescence, agonist mode; stronger effect = higher value; B-score at 10 µM; 310,000 tested, 0.44% active;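 active = calcium response B-score plate-corrected fluorescence ratio at least 3 library SD, with starting fluorescence B-score inside 5 SD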
Target sequence (Q96LB2 whole entry, looked up): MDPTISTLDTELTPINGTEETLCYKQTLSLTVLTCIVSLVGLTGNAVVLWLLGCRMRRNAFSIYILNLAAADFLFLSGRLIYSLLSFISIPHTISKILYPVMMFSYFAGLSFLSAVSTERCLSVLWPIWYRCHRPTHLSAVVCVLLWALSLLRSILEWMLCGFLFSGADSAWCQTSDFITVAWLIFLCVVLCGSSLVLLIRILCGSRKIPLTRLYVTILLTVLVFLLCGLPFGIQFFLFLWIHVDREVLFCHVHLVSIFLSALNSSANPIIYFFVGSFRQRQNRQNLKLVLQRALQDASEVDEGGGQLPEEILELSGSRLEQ
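Material – MrgX1-expressing HEK293 cells · Input – 15,000 cells seeded per well · Dosing – compound as first of three additions · Times – overnight seeding, then 1 h dark dye loading · Measured by – kinetic Fluo-4 NW fluorescence of intracellular calcium · Read-out – B-scored fluorescence response ratio · Benchmarks – positive and negative control wells on each plate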
MrgX1 allo act – allosterically activates human MrgX1 receptor signaling | MrgX1-HEK293, Fluo-4 calcium flux, FDSS; stronger effect = higher value | B-score at 10 µM | 310,000 tested, 0.63% active | AID 588675;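 active = plate-corrected calcium response at least 3 library SD above typical, normal starting fluorescence, not activating the receptor alone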;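 note: compound read alongside a low EC10 to EC30 dose of BAM8-22 agonist; peak minus trough fluorescence over baseline measured at the second addition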
MrgX1 antagonist – human MrgX1 receptor antagonism, primary screen. Q96LB2. B-score at 10 µM. 310,000 tested, 1.3% active. AID 588676. MRGX1-HEK293 calcium flux, Fluo-4, BAM8-22 antagonism; stronger effect = lower value;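 active = calcium-response B-score plate-corrected more than 3 library SD below zero, starting fluorescence within 5 deviations, no agonist response on first addition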;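 note: peak minus trough fluorescence over baseline after final BAM8-22 challenge near maximal dose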
RGS4 block – inhibitors of human RGS4; P49798; HEK293 M3R/RGS4 inducible, Fluo-4 calcium flux; stronger effect = higher value; triggered by carbachol at its EC20; B-score at 10 µM; 310,000 tested, 0.45% active; AID 463165;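 active = B-score, a plate-corrected calcium signal, over three deviations above library mean, with baseline fluorescence within five deviations of library mean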;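 note: RGS4 expression induced by doxycycline in cells with stable M3 receptor; B-score is computed from the integrated fluorescence ratio over baseline after carbachol; higher B-score means a larger calcium signal and so more RGS4 inhibition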
Hits are given with their value; 0 = inactive; - = no result shown.

SMILES	RGS4 pot	MrgX1 ag	MrgX1 allo act	MrgX1 antagonist	RGS4 block
O=C(O)CC1(c2ccc(F)cc2)C2CC3CC(C2)CC1C3 (centres undefined)	0	0	0	-6.69	0
CCN1C(=O)CS/C1=C(\C#N)S(=O)(=O)c1ccccc1	0	41	0	0	0
Cc1cccc(N2CCN(C(=S)NCCc3ccccc3)CC2)c1C	0	0	0	0	0
O=C(O)C(c1ccccc1)N1C(=O)/C(=C\c2ccc(O)c(O)c2)SC1=S (centres undefined)	0	27	0	0	0
CCC(C)Sc1ccc(-c2nc3ccc(C)cn3c2NCc2ccccc2)cc1OC (centres undefined)	-8.6	0	0	0	0
CCCCCC(=O)Nc1cccc(C2=NOC3(C2)C[C@@H](C(N)=O)N(C(=O)c2cc([N+](=O)[O-])cc([N+](=O)[O-])c2)C3)c1 (some centres undefined)	0	0	0	-6.1	0
COc1cc(C=O)ccc1Oc1nnnn1-c1ccc(C(N)=O)cc1	0	0	0	0	0
CCCCOc1cc(CC2CNC(=O)N2)ccc1OC (centres undefined)	0	0	0	0	0
O=C(NC(=S)Nc1cccc(S(=O)(=O)NC2=NCCC2)c1)c1cc(-c2ccco2)nc2ccccc12	0	0	0	-4.9	0
COc1ccc(NC(=O)CCN2CCN(S(=O)(=O)c3cc(Cl)ccc3Cl)CC2)cc1	0	0	0	0	0
COc1cccc(C(=O)C2CCCN(C(=O)c3ccc(C#CC(C)(C)O)cc3)C2)c1 (centres undefined)	0	0	0	0	0
Cc1ccc(C(=O)Sc2cccccc2=O)cc1	0	49	0	0	0
COc1ccccc1NC(=O)Cn1cc(C(=O)c2ccco2)c2ccccc21	0	0	0	0	0
COC1=C(Nc2ccc(OC)cc2)C(=O)c2ccccc2C1=O	0	0	7.8	0	0
O=C(/C=C/c1c(F)cccc1Cl)NCc1ccco1	0	0	0	-4.5	0
Cc1cc(C(=O)CSc2nncs2)c(C)n1-c1c(C)n(C)n(-c2ccccc2)c1=O	-9.4	0	0	0	0
NS(=O)(=O)c1ccc(Nc2c([N+](=O)[O-])cncc2[N+](=O)[O-])cc1	0	35	0	0	0
CCOC(=O)N1CCN(/C=C(\C#N)c2nc3ccccc3s2)CC1	0	0	0	-7.1	0
Cc1ccnc(NS(=O)(=O)c2ccc(NC(=O)Cc3ccccc3)cc2)n1	0	0	0	0	0
Cc1csc(NC(=O)c2ccccc2C(=O)O)n1	0	0	0	0	0
CN1CCN(c2ccc(NC(=O)C(C)(c3ccccc3)c3ccccc3)cc2)CC1	0	0	0	0	0
CCc1sc(N(C(=O)Cc2ccccc2)c2ccccc2)nc1-c1ccccc1	0	0	0	0	0
CCNCCC(=O)N1c2ccccc2Sc2ccc(C(F)(F)F)cc21	-7.9	31	0	0	0
COC(=O)C1=NN(C(=O)c2ccccc2)C(O)(c2ccc([N+](=O)[O-])cc2)C1 (centres undefined)	0	54	0	0	0
NNC(=O)c1[nH]c2ccc([N+](=O)[O-])cc2c1-c1ccccc1	0	0	0	0	0
SMILES	RGS4 pot	MrgX1 ag	MrgX1 allo act	MrgX1 antagonist	RGS4 block
Cn1c2ccccc2c2cc(/C=N/NC(=O)c3cc(O)ccc3O)ccc21	-9	0	0	0	0
Cc1cc(C)c(C(=O)NC2CC(C)(C)Cc3c2cnn3-c2ccccc2)o1 (centres undefined)	0	0	0	0	0
COc1ccc(OC)c(C(=O)N2CCCC(Nc3ccc(F)cc3)C2)c1 (centres undefined)	0	0	0	0	0
CCOc1ccc(N(C)S(=O)(=O)c2cc(-c3cc(C)no3)ccc2C(C)C)cc1	0	0	0	-4.8	0
CNc1ncc(-c2nnnn2-c2ccccc2)c(-c2ccccc2)n1	0	0	0	0	0
Nc1nc(Cl)nc(N(c2ccccc2)c2ccccc2)n1	0	0	0	0	0
CC(C)CC(NC(N)=O)C(=O)OCC(=O)NC(=O)NC1CCCC1 (centres undefined)	0	0	0	0	0
Cc1cc(NC(=S)Nc2ccccc2)ccc1Br	0	0	0	0	0
O=C1NN(c2ccc(Br)cc2)C(=O)/C1=C\c1ccc(O)cc1O	0	0	0	0	0
CCOc1cc(-c2ccc(N)c(OCC)c2)ccc1N	0	0	0	0	0
